From ChEMBL document CHEMBL1144560, “Synthesis of benzofuran scaffold-based potential PTP-1B inhibitors” (Bioorg Med Chem, 2007)
Activity calls are given as the source filed them. No cut-off for these calls is given here.

What was measured:
[1] = target: T1, Tyrosine-protein phosphatase non-receptor type 1 (Homo sapiens) (UniProt P18031); experiment: (§1) Inhibition of PTP1B at 100 uM
T1 sequence (whole entry): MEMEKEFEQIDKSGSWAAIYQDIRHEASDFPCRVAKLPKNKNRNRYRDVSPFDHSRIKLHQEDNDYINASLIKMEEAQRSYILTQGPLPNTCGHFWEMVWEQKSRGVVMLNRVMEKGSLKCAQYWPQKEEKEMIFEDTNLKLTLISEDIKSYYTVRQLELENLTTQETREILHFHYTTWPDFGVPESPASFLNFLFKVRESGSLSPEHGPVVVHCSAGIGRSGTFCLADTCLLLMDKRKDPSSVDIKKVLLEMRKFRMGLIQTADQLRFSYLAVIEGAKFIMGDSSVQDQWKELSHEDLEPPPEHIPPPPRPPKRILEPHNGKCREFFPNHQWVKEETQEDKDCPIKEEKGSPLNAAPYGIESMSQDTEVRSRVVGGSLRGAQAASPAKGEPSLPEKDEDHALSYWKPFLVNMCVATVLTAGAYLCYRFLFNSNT
Method in brief: (§2)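 Compound at 100 µM preincubated 10 min with PTP-1B, then 10 mM pNPP in 50 mM HEPES pH 7.0 with 1 mM DTT and 2 mM EDTA for 30 min at 37 °C. Stopped with 0.1 N NaOH. p-Nitrophenolate read at 410 nm (ε 1.78×10^4 M⁻¹cm⁻¹) to give residual activity. Mean of three independent experiments.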

[2] = target: T2, Tyrosine-protein phosphatase non-receptor type 1 (Homo sapiens, UniProt P18031); experiment: Inhibition of PTP1B
T2 sequence (P18031 whole entry): T1 sequence (whole entry)
Method in brief: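 No detergent present. Compounds at 10, 25, 50, 75 and 100 µM preincubated 10 min with PTP-1B, then 10 mM pNPP in 50 mM HEPES pH 7.0, 1 mM DTT, 2 mM EDTA, 30 min at 37 °C. NaOH stop. A410 converted to p-nitrophenolate (ε 1.78×10^4 M⁻¹cm⁻¹). IC50 and Ki derived.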

[3] = target: T2, Tyrosine-protein phosphatase non-receptor type 1; experiment: Inhibition of PTP1B in presence of 0.01% Triton X-100
Method in brief: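 0.01% Triton X-100 included during the 10-min preincubation of compound (10–100 µM) with PTP-1B. Then 10 mM pNPP in 50 mM HEPES pH 7.0, 1 mM DTT, 2 mM EDTA, 30 min at 37 °C, NaOH stop. Read at 410 nm (ε 1.78×10^4 M⁻¹cm⁻¹). IC50 and Ki derived.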

[4] = target: Tyrosine-protein phosphatase non-receptor type 1 (Homo sapiens) (UniProt P18031); experiment: as §1; method in brief: as §2; remark: listed apart in the source

For `COc1ccc(/C(O)=C/C(=O)c2ccc3occc3c2O)cc1`, the inhibition [1] was 24.3%.

In the case of `COc1cc2occc2cc1C(=O)/C=C(\O)c1ccccc1`, the inhibition [1] is reported as 41.5%.

`COc1ccc2cc(-c3coc4c(C(C)=O)c(OC)ccc34)oc2c1C(C)=O` was tested, and the inhibition [1] was 54.6%.

`CC(=O)c1c(O)ccc2cc(-c3coc4c(C(C)=O)c(O)ccc34)oc12` was tested, and the IC50 [2] was 75 µM, the Ki [2] was 64 µM and the inhibition [1] was 72%. The IC50 [3] was 56.3 µM and the Ki [3] was 54 µM.

`CC(=O)c1ccc2occc2c1O` gave an inhibition [1] of 21.6%.

`CC(=O)c1cc2cc(-c3coc4cc(O)c(C(C)=O)cc34)oc2cc1O` was tested, and the IC50 [2] was 80 µM, the Ki [2] was 37 µM and the inhibition [1] was 74.9%. The IC50 [3] was 91.3 µM and the Ki [3] was 61 µM.

`O=c1cc(-c2ccccc2)oc2c1ccc1occc12` gave an inhibition [1] of 21%.

Work on `O=C(/C=C(\O)c1ccccc1)c1cc2ccoc2cc1O` yielded an inhibition [1] of 24.3%.

With `O=C(/C=C(\O)c1ccccc1)c1ccc2occc2c1O` the inhibition [1] was 40.5%.

In the case of `COc1ccc(-c2cc(=O)c3ccc4occc4c3o2)cc1`, the inhibition [1] is reported as 22%.

For `CC(=O)c1cc2ccoc2cc1O`, the inhibition [1] was 19%.

In the case of `CC(=O)c1cc2oc(-c3coc4cc(C(C)=O)c(O)cc34)cc2cc1O`, the inhibition [1] is reported as 36.2%.

For `O=c1cc(-c2ccccc2)oc2cc3occc3cc12`, the IC50 [2] was 94 µM, the Ki [2] was 57 µM and the inhibition [1] was 67.5%. The IC50 [3] was 61.3 µM and the Ki [3] was 45 µM.

`O=c1cc(-c2ccc(CO)c(CO)c2)oc2cc3occc3cc12` showed an inhibition [1] of 8.1%.

Molecule `COc1ccc(-c2cc(=O)c3cc4ccoc4cc3o2)cc1OC` has an inhibition [1] of 24.3%.

With `CC(=O)c1ccc2oc(-c3coc4ccc(C(C)=O)c(O)c34)cc2c1O` the IC50 [2] was 87 µM, the Ki [2] was 35 µM and the inhibition [1] was 67.4%. For the same molecule, the IC50 [3] was 58.8 µM and the Ki [3] was 27.5 µM.

`COc1cccc(/C(O)=C/C(=O)c2cc3ccoc3cc2O)c1` was tested, and the Activity [1] was “inactive”.

With `COc1ccc(/C(O)=C/C(=O)c2ccc3occc3c2OC)cc1` the Activity [1] was “inactive”.

For `COc1ccc(/C(O)=C/C(=O)c2cc3ccoc3cc2O)cc1OC`, the inhibition [1] was 32.4%.

With `COc1cccc(-c2cc(=O)c3cc4ccoc4cc3o2)c1` the Activity [1] was “inactive”.

For `COC(=O)c1ccc2oc(-c3coc4ccc(C(=O)OC)c(O)c34)cc2c1O`, the inhibition [1] was 55.5%.

`O=C(/C=C(\O)c1ccc(CO)c(CO)c1)c1cc2ccoc2cc1O` was tested, and the inhibition [1] was 56.7%.

In the case of `COc1ccc(-c2cc(=O)c3cc4ccoc4cc3o2)cc1`, the IC50 [2] is reported as 72.5 µM, the Ki [2] is reported as 30 µM and the inhibition [1] is reported as 75.6%. The IC50 [3] was 68.8 µM and the Ki [3] was 36 µM.

With `COc1c(C(=O)/C=C(\O)c2ccc(CO)c(CO)c2)ccc2occc12` the inhibition [1] was 42.8%.

Molecule SODIUM ORTHOVANAD has an inhibition [4] of 56%.

In the case of `COc1ccc(/C(O)=C/C(=O)c2cc3ccoc3cc2O)cc1`, the inhibition [1] is reported as 40.5%.

Molecule `COc1c(C(=O)/C=C(\O)c2ccccc2Cl)ccc2occc12` has an inhibition [1] of 27%.
